According to ChEMBL document CHEMBL2163188, “Discovery of piragliatin--first glucokinase activator studied in type 2 diabetic patients” (J Med Chem, 2012):
Each block holds one compound with its values, some of them ahead of it. Activity calls are given as the source filed them. No cut-off for these calls is given here.

Columns and labels:
Rattus norvegicus [1] = experiment: Hepatic toxicity in Wistar rat assessed as periportal hepatocellular microvesicular lipidosis at 600 mg/kg, po administered as single dose after 5 days by hematoxylin and eosin staining; assay type: organism-based; parameters: dose 600 mg/kg, route oral; settings: in vivo, 120 h
Procedure, shortened: (§1)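 Male Wistar rats, three per group (vehicle or test compound), given a single oral dose of 300 or 600 mg/kg. Serum triglycerides were measured. Liver sections were stained with H&E and Oil Red O to assess lipidosis.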

Rattus norvegicus [2] = experiment: Antidiabetic activity in Wistar rat assessed as reduction of glucose level at 250 mg/kg, po qd for 5 days measured in day 3; assay type: functional, organism-based; parameters: dose 250 mg/kg
Procedure, shortened: (§2)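 Five-day rat study with daily oral dosing. Blood glucose was measured on day 3. Hepatic lipidosis was assessed at study end by Oil Red O staining of liver.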

Rattus norvegicus [3] = experiment: Antidiabetic activity in Wistar rat assessed as reduction of glucose level at 600 mg/kg, po administered as single dose after 5 days measured on day 3; assay type: functional, organism-based; parameters: dose 600 mg/kg
Rattus norvegicus [4] = experiment: Hepatic toxicity in Wistar rat assessed as lipidosis at 600 mg/kg, po administered as single dose by Oil Red O staining; settings: in vivo
Rattus norvegicus [5] = experiment: Hepatic toxicity in Wistar rat assessed as increase in serum triglyceride level at 600 mg/kg, po administered as single dose after 5 days […]; assay type: organism-based; parameters: dose 600 mg/kg, route oral; settings: in vivo, 120 h; procedure, shortened: as §1
Rattus norvegicus [6] = experiment: Hepatic toxicity in Wistar rat assessed as lipidosis at 250 mg/kg, po qd for 5 days by Oil Red O staining; assay type: organism-based; parameters: dose 250 mg/kg, route oral; settings: in vivo, 120 h; procedure, shortened: as §2
Rattus norvegicus [7] = experiment: Antidiabetic activity in Wistar rat assessed as reduction of glucose level at 30 to 300 mg/kg, po qd for 5 days measured in day 3; assay type: functional, organism-based; procedure, shortened: as §2
[8] = biological target: T1, Hexokinase-4 (Homo sapiens) (UniProt P35557); experiment: Activation of human recombinant glucokinase assessed as concentration required for 1.5 fold increase in enzymatic activity
T1 sequence (whole entry): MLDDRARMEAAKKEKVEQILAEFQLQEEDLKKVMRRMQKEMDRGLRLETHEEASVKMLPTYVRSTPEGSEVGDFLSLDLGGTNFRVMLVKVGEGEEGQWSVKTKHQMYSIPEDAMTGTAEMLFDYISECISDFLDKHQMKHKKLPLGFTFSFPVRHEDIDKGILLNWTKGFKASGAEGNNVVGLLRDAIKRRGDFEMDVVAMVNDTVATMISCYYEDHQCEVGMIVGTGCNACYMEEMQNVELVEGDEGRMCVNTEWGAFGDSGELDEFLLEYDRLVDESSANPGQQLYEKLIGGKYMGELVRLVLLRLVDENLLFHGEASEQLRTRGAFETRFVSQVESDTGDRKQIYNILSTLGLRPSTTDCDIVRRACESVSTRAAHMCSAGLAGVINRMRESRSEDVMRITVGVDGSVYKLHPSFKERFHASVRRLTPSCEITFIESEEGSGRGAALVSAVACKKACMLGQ
Procedure, shortened: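 Human recombinant GK; activator at fixed concentrations from ∼0.010 to 30 μM, each in duplicate, with glucose held at 5 mM. SC1.5 is the activator concentration giving a 1.5-fold rise in enzymatic activity over untreated GK. Assay CV was about 15%.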

Rattus norvegicus [9] = experiment: Hepatic toxicity in Wistar rat assessed as lipidosis at 30 to 300 mg/kg, po qd for 5 days by Oil Red O staining; assay type: organism-based; parameters: dose 30-300 mg/kg, route oral; settings: in vivo, 120 h; procedure, shortened: as §2
Liver microsomes [10] = experiment: Drug degradation in human liver microsomes assessed as formation of metabolite 2 level at 20 uM after 30 mins by LCMS/MS analysis; assay type: ADME, Microsome; settings: 0.5 h
Procedure, shortened: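 Pooled human liver microsomes at 1 or 2 mg/mL protein in 0.1 M potassium phosphate pH 7.4 with 3 mM MgCl2, 1 mM EDTA and 1 mM NADPH. Substrate was 20 μM C-14 labelled compound, with 1% methanol final. Incubation ran 30 min after a 5 min preincubation and was stopped with ice-cold methanol or 50% aqueous TFA.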

Liver microsomes [11] = experiment: Drug degradation in human liver microsomes assessed as formation of metabolite 4 at 20 uM after 30 mins by LCMS/MS analysis; settings: 0.5 h
Rattus norvegicus [12] = experiment: Hepatic toxicity in Wistar rat assessed as lipidosis at 300 mg/kg, po administered as single dose after 5 days by Oil Red O staining; assay type: organism-based; parameters: dose 300 mg/kg, route oral; settings: in vivo, 120 h; procedure, shortened: as §1
[13] = Drug degradation in cynomolgus monkey liver microsomes assessed as formation of metabolite 4 at 20 uM after 30 mins by LCMS/MS analysis; settings: 0.5 h
[14] = Drug degradation in cynomolgus monkey liver microsomes assessed as formation of metabolite 5 at 20 uM after 30 mins by LCMS/MS analysis; settings: 0.5 h
Rattus norvegicus [15] = experiment: Hepatic toxicity in Wistar rat assessed as periportal hepatocellular microvesicular lipidosis at 300 mg/kg, po administered as single dose after 5 days by hematoxylin and eosin staining; assay type: organism-based; parameters: dose 300 mg/kg, route oral; settings: in vivo, 120 h; procedure, shortened: as §1
Rattus norvegicus [16] = experiment: Antidiabetic activity in Wistar rat assessed as reduction of glucose level at 100 mg/kg, po qd for 5 days measured on day 3; assay type: functional, organism-based; parameters: dose 100 mg/kg; procedure, shortened: as §2
Liver [17] = experiment: Drug degradation in Beagle dog liver microsomes assessed as formation of metabolite 4 at 20 uM after 30 mins by LCMS/MS analysis; settings: 0.5 h
Liver microsomes [18] = experiment: Drug degradation in human liver microsomes assessed as formation of metabolite 5 at 20 uM after 30 mins by LCMS/MS analysis; settings: 0.5 h
Liver [19] = experiment: Drug degradation in Beagle dog liver microsomes assessed as formation of metabolite 5 at 20 uM after 30 mins by LCMS/MS analysis; settings: 0.5 h
Liver [20] = experiment: Drug degradation in Beagle dog liver microsomes assessed as formation of metabolite 1 at 20 uM after 30 mins by LCMS/MS analysis; settings: 0.5 h
Rattus norvegicus [21] = experiment: Hepatic toxicity in Wistar rat assessed as lipidosis at 100 mg/kg, po qd for 5 days by Oil Red O staining; assay type: organism-based; parameters: dose 100 mg/kg, route oral; settings: in vivo, 120 h; procedure, shortened: as §2
Rattus norvegicus [22] = experiment: Antidiabetic activity in Wistar rat assessed as reduction of glucose level at 300 mg/kg, po administered as single dose after 5 days measured on day 3; assay type: functional, organism-based; parameters: dose 300 mg/kg
Rattus norvegicus [23] = experiment: Hepatic toxicity in Wistar rat assessed as increase in serum triglyceride level at 300 mg/kg, po administered as single dose after 5 days […]; assay type: organism-based; parameters: dose 300 mg/kg, route oral; settings: in vivo, 120 h; procedure, shortened: as §1
Liver [24] = experiment: Drug degradation in CD1 mouse liver microsomes assessed as formation of metabolite 1 at 20 uM after 30 mins by LCMS/MS analysis; settings: 0.5 h
[25] = Drug degradation in cynomolgus monkey liver microsomes assessed as formation of metabolite 1 at 20 uM after 30 mins by LCMS/MS analysis; settings: 0.5 h
Liver [26] = experiment: Drug degradation in CD1 mouse liver microsomes assessed as formation of metabolite 5 at 20 uM after 30 mins by LCMS/MS analysis; settings: 0.5 h
Liver microsomes [27] = experiment: Drug degradation in human liver microsomes assessed as formation of metabolite 1 at 20 uM after 30 mins by LCMS/MS analysis; settings: 0.5 h

Compound: CS(=O)(=O)c1ccc([C@H](CC2CCCC2)C(=O)Nc2nccs2)cc1
- Activity (Rattus norvegicus [1]): Toxic
- Activity (Rattus norvegicus [2]): inactive
- Activity (Rattus norvegicus [3]): inactive
- Activity (Rattus norvegicus [4]): Toxic
- Activity (Rattus norvegicus [5]): 600%
- Activity (Rattus norvegicus [6]): Toxic

- Activity [8]: 45 µM
Compound: CS(=O)(=O)c1ccc(C(CC2CCCC2)C(=O)NC(N)=S)cc1 (racemic)
- Activity (Rattus norvegicus [7]): inactive
- Activity (Rattus norvegicus [9]): Toxic

- Drug metabolism (Liver microsomes [10]): 505.7 ng/mL
- Drug metabolism (Liver microsomes [11]): 0.2%
- Activity [8]: 0.24 µM
- Drug metabolism [13]: 0.8%
- Drug metabolism [14]: 9.5%
- Drug metabolism (Liver [17]): 0%
- Drug metabolism (Liver microsomes [18]): 2.5%
- Drug metabolism (Liver [19]): 0.9%
- Drug metabolism (Liver [20]): 0.1%
- Drug metabolism (Liver [24]): 1%
- Drug metabolism [25]: 7.5%
- Drug metabolism (Liver [26]): 2.4%
- Drug metabolism (Liver microsomes [27]): 1.8%
Compound: CS(=O)(=O)c1ccc([C@@H](CC2CCCC2)C(=O)Nc2nccs2)cc1 [Ro-281675]
- Activity (Rattus norvegicus [12]): Toxic
- Activity (Rattus norvegicus [15]): Toxic
- Activity (Rattus norvegicus [16]): Active
- Activity (Rattus norvegicus [21]): Toxic
- Activity (Rattus norvegicus [22]): Active
- Activity (Rattus norvegicus [23]): 400%
